Reference: ChEMBL document CHEMBL1151977, “Antiviral constituents against respiratory viruses from Mikania micrantha” (J Nat Prod, 2009)

Key:
[1] = Therapeutic index, ratio of TC50 for human Hep2 cells to IC50 for Parainfluenza virus type 3 infected in human Hep2 cells; type: cell-based, HEp-2; details: read-out: TI
Summary of the method: (§1)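 Antiviral IC50 came from a virus-induced cytopathic effect reduction assay in infected cells. Therapeutic index was calculated as TC50 divided by IC50.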

Human respirovirus 3 = assay: Antiviral activity against Parainfluenza virus type 3 infected in human Hep2 cells assessed as inhibition of virus-induced cytopathogenic effect by plaque reduction assay; type: functional, organism-based; details: Human respirovirus 3, HEp-2
Influenza A virus = assay: Antiviral activity against Influenza A virus infected in MDCK cells assessed as inhibition of virus-induced cytopathogenic effect by plaque reduction assay; type: functional, organism-based
[2] = Therapeutic index, ratio of TC50 for MDCK cells to IC50 for Influenza A virus infected in MDCK cells; type: cell-based; details: dog, read-out: TI; summary of the method: as §1
[3] = Cytotoxicity against human Hep2 cells; type: cell-based, HEp-2; details: read-out: TC50 (the source's name)
[4] = tested on: Respiratory syncytial virus; assay: Antiviral activity against Respiratory syncytial virus infected in human Hep2 cells assessed as inhibition of virus-induced cytopathogenic effect by plaque reduction assay; type: functional, organism-based; details: HEp-2
[5] = Cytotoxicity against MDCK cells; type: cell-based, Canis lupus familiaris; details: dog, read-out: TC50 (the source's name)
[6] = Therapeutic index, ratio of TC50 for human Hep2 cells to IC50 for Respiratory syncytial virus infected in human Hep2 cells; type: cell-based, HEp-2; details: read-out: TI; summary of the method: as §1

| SMILES | selectivity ratio [1] | IC50 (Human respirovirus 3) [µM] | IC50 (Influenza A virus) [µM] | selectivity ratio [2] | CC50 [3] [µM] | IC50 [4] [µM] | CC50 [5] [µM] | selectivity ratio [6] |
| --- | --- | --- | --- | --- | --- | --- | --- | --- |
| CC(C)[C@@H](C)/C=C/[C@@H](C)[C@H]1CC[C@H]2C3=CC[C@H]4C[C@@H](O)CC[C@]4(C)[C@H]3CC[C@]12C | 6 | 50.5 | 202 | 2 | 303 | 50.5 | 405 | 6 |
| CC(=O)O[C@H]1C[C@@H]2O[C@@]2(C)C[C@@H]2OC(=O)[C@H](C)[C@H]2[C@H]2C=C1C(=O)O2 | 1 | 186 | 186 | 1 | 186 | 61.9 | 186 | 3 |
| COc1ccc(-c2oc3cc(OC)c(OC)c(O)c3c(=O)c2OS(=O)(=O)O)cc1 | 24 | 19.7 | 79 | 3 | 472 | 79 | 237 | 6 |
| C[C@H]1C(=O)O[C@H]2C[C@]3(C)O[C@H]3CCC3=C[C@@H](OC3=O)[C@@H]21 | 16 | 37.4 | > 360 | < 1.7 | 600 | 37.4 | 600 | 16 |
| C[C@H]1C(=O)O[C@H]2C[C@]3(C)O[C@H]3[C@@H]3O[C@@H]3C3=C[C@@H](OC3=O)[C@@H]21 [DIHYDROMIKANOLIDE] | 1.5 | 143 | 143 | 1.5 | 214 | 143 | 214 | 1.5 |
| COc1ccc(-c2oc3cc(OC)c(OC)c(O)c3c(=O)c2O)cc1 [MIKANIN] | 2 | 41.6 | 167 | 3 | 83.1 | 55.5 | 500 | 1.5 |
| NC(=O)c1ncn([C@@H]2O[C@H](CO)[C@@H](O)[C@H]2O)n1 [RIBAVIRIN] | – | 10.7 | 42.6 | – | – | 10.7 | > 256 | – |
